Experiment [1] addresses T1, Vitamin D3 receptor (Gallus gallus) (UniProt O42392).
T1 sequence (whole entry): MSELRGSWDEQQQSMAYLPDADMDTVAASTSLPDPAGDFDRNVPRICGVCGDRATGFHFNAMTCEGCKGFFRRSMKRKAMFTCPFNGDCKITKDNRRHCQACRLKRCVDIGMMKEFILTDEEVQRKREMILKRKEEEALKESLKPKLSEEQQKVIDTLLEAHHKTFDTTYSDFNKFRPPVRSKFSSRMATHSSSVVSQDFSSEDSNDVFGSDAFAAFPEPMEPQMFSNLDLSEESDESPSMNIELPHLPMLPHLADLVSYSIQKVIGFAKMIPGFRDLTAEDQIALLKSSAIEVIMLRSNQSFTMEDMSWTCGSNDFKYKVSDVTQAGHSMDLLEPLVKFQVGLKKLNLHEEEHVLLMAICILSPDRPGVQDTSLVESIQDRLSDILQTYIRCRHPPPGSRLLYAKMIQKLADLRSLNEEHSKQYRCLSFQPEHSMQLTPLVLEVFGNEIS
As to the kind of experiment: Binding affinity to chick intestinal VDR relative to 1,25-D3. The procedure, abridged:
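Competitive binding: receptor solution was incubated with [26,27-methyl-³H]-1,25-D3 (15 000 dpm, 180 Ci/mmol) and graded test compound in ethanol for 60 min at 25 °C. It was then cooled to 4 °C and precipitated with 40% PEG 6000, and the pellet was spun at 2260g for 60 min at 4 °C. Pellet radioactivity was counted by liquid scintillation. Affinity is expressed relative to 1,25-D3 = 100.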

Experiment [2] has as its target T2, Vitamin D3 receptor (Homo sapiens, UniProt P11473).
T2 sequence (P11473 whole entry): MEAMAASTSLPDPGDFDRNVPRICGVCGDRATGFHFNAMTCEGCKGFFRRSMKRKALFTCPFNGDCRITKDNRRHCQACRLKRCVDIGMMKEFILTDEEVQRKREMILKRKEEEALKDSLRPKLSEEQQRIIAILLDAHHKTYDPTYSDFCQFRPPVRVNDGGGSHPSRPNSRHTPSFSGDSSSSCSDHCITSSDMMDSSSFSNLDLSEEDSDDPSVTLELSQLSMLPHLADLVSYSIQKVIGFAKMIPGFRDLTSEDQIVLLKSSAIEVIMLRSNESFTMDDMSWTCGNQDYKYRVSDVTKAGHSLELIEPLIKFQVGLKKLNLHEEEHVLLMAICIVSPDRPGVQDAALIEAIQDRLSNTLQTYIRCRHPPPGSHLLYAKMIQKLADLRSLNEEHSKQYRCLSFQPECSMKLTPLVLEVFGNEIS
As to the kind of experiment: Antagonist activity assessed by differentiation of 1,25-D3-induced HL60 cells. The experiment is classed as functional, cell-based. The conditions noted are these: hl-60. The procedure, abridged: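 HL-60 cells in RPMI-1640 with 10% heat-inactivated FBS, seeded at 3 × 10³ cells/mL. Cells were given graded test compound in ethanol plus 1,25-D3 as the inducer, then cultured 96 h at 37 °C in 5% CO2 with no medium change. NBT (0.1%) and TPA (100 ng/mL) were added at final concentrations for 25 min at 37 °C. NBT-positive cells were counted on cytospin smears, and IC50 was taken.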

Experiment [3] has as its target T3, Vitamin D3 receptor (Rattus norvegicus) (UniProt P13053).
T3 sequence (whole entry): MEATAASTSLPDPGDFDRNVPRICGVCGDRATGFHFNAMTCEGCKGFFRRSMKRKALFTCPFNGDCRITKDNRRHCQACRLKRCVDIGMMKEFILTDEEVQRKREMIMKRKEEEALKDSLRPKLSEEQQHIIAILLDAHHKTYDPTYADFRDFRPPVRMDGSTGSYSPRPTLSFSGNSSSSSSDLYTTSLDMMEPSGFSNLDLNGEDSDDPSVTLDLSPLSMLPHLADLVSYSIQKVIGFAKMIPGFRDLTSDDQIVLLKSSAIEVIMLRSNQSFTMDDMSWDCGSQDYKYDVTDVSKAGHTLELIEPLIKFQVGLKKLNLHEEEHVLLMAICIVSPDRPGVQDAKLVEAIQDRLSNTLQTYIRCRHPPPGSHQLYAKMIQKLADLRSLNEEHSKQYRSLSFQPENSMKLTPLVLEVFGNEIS
As to the kind of experiment: Inhibition of rat VDR mediated transactivation of luciferase in COS7 cells. The experiment is classed as functional, cell-based. The conditions noted are these: COS-7.

The target in experiment [4] is T4, Vitamin D3 receptor (Homo sapiens) (UniProt P11473).
T4 sequence (whole entry): T2 sequence (P11473 whole entry)
Nature of the experiment: Inhibition of human VDR mediated transactivation of luciferase in COS7 cells. Format: functional, cell-based. Conditions: COS-7; call rule not given here.

From ChEMBL document CHEMBL1146092, “Practical synthesis and evaluation of the biological activities of 1alpha,25-dihydroxyvitamin D3 antagonists, 1alpha,25-dihydroxyvitamin D3-26,23-lactams. Designed on the basis of the helix 12-folding inhibition hypothesis” (J Med Chem, 2006) come the findings set out here.

Compound `C=C1/C(=C\C=C2/CCC[C@@]3(C)C2CC[C@@H]3[C@H](C)C[C@@H]2C[C@](C)(O)C(=O)N2Cc2ccc(OC)cc2)C[C@@H](O)C[C@@H]1O` (stereo partly drawn) returned an Activity in experiment [1] of 0.1%. Also, in experiment [2], the IC50 result was “Not Active”.
Taken in the same sequence, the figures for `C=C1/C(=C\C=C2/CCC[C@@]3(C)C2CC[C@@H]3[C@H](C)C[C@@H]2C[C@@](C)(O)C(=O)N2CCCCc2ccccc2)C[C@@H](O)C[C@@H]1O` (stereo partly drawn) were 0.3% and “Not Active”.
For `C=C1/C(=C\C=C2/CCC[C@@]3(C)C2CC[C@@H]3[C@H](C)C[C@@H]2C[C@](C)(O)C(=O)N2C(C)C)C[C@@H](O)C[C@@H]1O` (stereo partly drawn) the same measures were 0.11% and “Not Active”.
Taken in the same sequence, the figures for `C=C1/C(=C\C=C2/CCC[C@@]3(C)C2CC[C@@H]3[C@H](C)C[C@@H]2C[C@@](C)(O)C(=O)N2Cc2ccccc2)C[C@@H](O)C[C@@H]1O` (stereo partly drawn) were 0.25% and “Not Active”.
As for `C=C1/C(=C\C=C2/CCC[C@@]3(C)C2CC[C@@H]3[C@H](C)C[C@@H]2C[C@](C)(O)C(=O)N2CCCCc2ccccc2)C[C@@H](O)C[C@@H]1O` (stereo partly drawn), in experiment [1], the Activity was 0.1%. The IC50 result in experiment [2] was “Not Active”.
Taken in the same sequence, the figures for `C=C1/C(=C\C=C2/CCC[C@@]3(C)C2CC[C@@H]3[C@H](C)C[C@@H]2C[C@@](C)(O)C(=O)N2CCCc2ccccc2)C[C@@H](O)C[C@@H]1O` (stereo partly drawn) were 0.19% and “Not Active”.
As to `C=C1/C(=C\C=C2/CCC[C@@]3(C)C2CC[C@@H]3[C@H](C)C[C@H]2C[C@@](C)(O)C(=O)N2Cc2ccc(OC)cc2)C[C@@H](O)C[C@@H]1O` (stereo partly drawn), the Activity in experiment [1] came out at 0.09%. For the same compound, the IC50 entry in experiment [2] is reported as “Not Active”.
For `C=C1/C(=C\C=C2/CCC[C@@]3(C)C2CC[C@@H]3[C@H](C)C[C@H]2C[C@@](C)(O)C(=O)N2C(C)C)C[C@@H](O)C[C@@H]1O` (stereo partly drawn) the same measures were 0.14% and “Not Active”.
In experiment [1], `C=C1/C(=C\C=C2/CCC[C@@]3(C)C2CC[C@@H]3[C@H](C)C[C@H]2C[C@@](C)(O)C(=O)N2CCc2ccccc2)C[C@@H](O)C[C@@H]1O` (stereo partly drawn) showed an Activity of 0.34%.
Still for that read-out and setting: the same measure for `C=C1/C(=C\C=C2/CCC[C@@]3(C)C2CC[C@@H]3[C@H](C)C[C@H]2C[C@](C)(O)C(=O)N2Cc2ccc(OC)cc2)C[C@@H](O)C[C@@H]1O` (stereo partly drawn): 2.2%.
`C=C1/C(=C\C=C2/CCC[C@@]3(C)C2CC[C@@H]3[C@H](C)C[C@@H]2C[C@@](C)(O)C(=O)N2Cc2ccc(OC)cc2)C[C@@H](O)C[C@@H]1O` (stereo partly drawn) returned an Activity in experiment [1] of 0.3%. Besides, the IC50 result in experiment [2] was “Not Active”.
The compound `C=C1/C(=C\C=C2/CCC[C@@]3(C)C2CC[C@@H]3[C@H](C)C[C@H]2C[C@](C)(O)C(=O)N2C(C)C)C[C@@H](O)C[C@@H]1O` (stereo partly drawn) came in with an Activity in experiment [1] of 1.52%.
Turning to `C=C1/C(=C\C=C2/CCC[C@@]3(C)C2CC[C@@H]3[C@H](C)C[C@H]2C[C@@](C)(O)C(=O)N2Cc2ccccc2)C[C@@H](O)C[C@@H]1O` (stereo partly drawn), in experiment [1], the Activity was found to be 0.18%. The IC50 entry in experiment [2] was “Not Active”.
With `C=C1/C(=C\C=C2/CCC[C@@]3(C)C2CC[C@@H]3[C@H](C)C[C@H]2C[C@](C)(O)C(=O)N2CCCc2ccccc2)C[C@@H](O)C[C@@H]1O` (stereo partly drawn), in experiment [1], the Activity was 0.68%.
`C=C1/C(=C\C=C2/CCC[C@@]3(C)C2CC[C@@H]3[C@H](C)C[C@H]2C[C@@](C)(O)C(=O)N2CCCCc2ccccc2)C[C@@H](O)C[C@@H]1O` (stereo partly drawn): the Activity in experiment [1] came to 0.09%. Also, the IC50 result in experiment [2] is “Not Active”.
For `C=C1/C(=C\C=C2/CCC[C@@]3(C)C2CC[C@@H]3[C@H](C)C[C@@H]2C[C@](C)(O)C(=O)N2Cc2ccccc2)C[C@@H](O)C[C@@H]1O` (stereo partly drawn) the same measures were 0.25% and “Not Active”.
For `C=C1/C(=C\C=C2/CCC[C@@]3(C)C2CC[C@@H]3[C@H](C)C[C@@H]2C[C@@](C)(O)C(=O)N2C(C)C)C[C@@H](O)C[C@@H]1O` (stereo partly drawn) the same measures were 0.14% and “Not Active”.
For `C=C1/C(=C\C=C2/CCC[C@@]3(C)C2CC[C@@H]3[C@H](C)C[C@H]2C[C@](C)(O)C(=O)N2Cc2ccccc2)C[C@@H](O)C[C@@H]1O` (stereo partly drawn), the Activity result in experiment [3] was “Dose-dependent effect”; in experiment [1], 2.74%; in experiment [4], “Dose-dependent effect”.
On to `C=C1/C(=C\C=C2/CCC[C@@]3(C)C2CC[C@@H]3[C@H](C)C[C@@H]2C[C@](C)(O)C(=O)N2CCCc2ccccc2)C[C@@H](O)C[C@@H]1O` (stereo partly drawn), for which the Activity in experiment [1] worked out at 0.03%. Besides, in experiment [2], the IC50 entry was “Not Active”.
`C=C1/C(=C\C=C2/CCC[C@@]3(C)C2CC[C@@H]3[C@H](C)C[C@H]2C[C@](C)(O)C(=O)N2CCc2ccccc2)C[C@@H](O)C[C@@H]1O` (stereo partly drawn) displayed an Activity in experiment [1] of 8%.
On the same count and under the same terms, as for `C=C1/C(=C\C=C2/CCC[C@@]3(C)C2CC[C@@H]3[C@H](C)C[C@H]2C[C@](C)(O)C(=O)N2CCCCc2ccccc2)C[C@@H](O)C[C@@H]1O` (stereo partly drawn), the figure is 5.24%.
On to `C=C1/C(=C\C=C2/CCC[C@@]3(C)C2CC[C@@H]3[C@H](C)C[C@H]2C[C@@](C)(O)C(=O)N2CCCc2ccccc2)C[C@@H](O)C[C@@H]1O` (stereo partly drawn), for which, in experiment [1], the Activity was 0.09%. Besides, the IC50 entry in experiment [2] is recorded as “Not Active”.
Taken in the same sequence, the figures for `C=C1/C(=C\C=C2/CCC[C@@]3(C)C2CC[C@@H]3[C@H](C)C[C@@H]2C[C@@](C)(O)C(=O)N2CCc2ccccc2)C[C@@H](O)C[C@@H]1O` (stereo partly drawn) were 0.51% and “Not Active”.
Taken in the same sequence, the figures for `C=C1/C(=C\C=C2/CCC[C@@]3(C)C2CC[C@@H]3[C@H](C)C[C@@H]2C[C@](C)(O)C(=O)N2CCc2ccccc2)C[C@@H](O)C[C@@H]1O` (stereo partly drawn) were 0.19% and “Not Active”.
